# Measurements: ChEMBL document CHEMBL2040835, “Disubstituted Bis-THF Moieties as New P2 Ligands in Nonpeptidal HIV-1 Protease Inhibitors” (ACS Med Chem Lett, 2011)
# Assays:
# [1] = tested on: Human immunodeficiency virus 1; assay: Antiviral activity against Human immunodeficiency virus 1 isolate M2 expressing protease L10I, I13V, M46I, I50V, L63P, L76V mutant infected in human MT4 cells; assay type: functional, organism-based; settings: Human immunodeficiency virus 1, isolate M2, MT4
# Summary of the method: (§1)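 Cell-based antiviral assay in MT4 cells infected with a multi-PI-resistant HIV-1 mutant carrying clinically observed primary protease mutations. EC50 determined, with all assays run in quadruplicate.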
# [2] = tested on: Human immunodeficiency virus 1; assay: Antiviral activity against Human immunodeficiency virus 1 3B expressing wild-type protease infected in human MT4 cells in presence of 50% human serum; assay type: functional, organism-based
# Summary of the method: (§2)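 Cell-based antiviral assay in MT4 cells infected with wild-type HIV-1 IIIB, read as EC50. Run in quadruplicate. It was also repeated in the presence of 50% human serum as an indicator of plasma protein binding.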
# [3] = Cytotoxicity against human MT4 cells; assay type: cell-based
# [4] = tested on: Human immunodeficiency virus 1; assay: Antiviral activity against Human immunodeficiency virus 1 3B expressing wild-type protease infected in human MT4 cells; assay type: functional, organism-based; summary of the method: as §2
# [5] = tested on: Human immunodeficiency virus 1; assay: Antiviral activity against Human immunodeficiency virus 1 isolate M1 expressing protease L10I, M46I, I64V, I84V, L90M, I93L mutant infected in human MT4 cells; assay type: functional, organism-based; settings: Human immunodeficiency virus 1, isolate M1, MT4; summary of the method: as §1
# [6] = tested on: Human immunodeficiency virus 1; assay: Antiviral activity against Human immunodeficiency virus 1 isolate M3 expressing protease L10I, K20R, M36I, G48V, I62V, A71V, V82A, I93L mutant infected in human MT4 cells; assay type: functional, organism-based; settings: Human immunodeficiency virus 1, isolate M3, MT4
# [7] = Selectivity index, ratio of CC50 for human MT4 cells to EC50 for Human immunodeficiency virus 1 3B; assay type: toxicity, cell-based
# Summary of the method: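 Selectivity index is calculated as CC50 divided by EC50 against HIV-1 IIIB in the cell-based assay.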
# [8] = tested on: Human immunodeficiency virus 1; assay: Selectivity index, ratio of EC50 for Human immunodeficiency virus 1 isolate M2 expressing protease L10I, I13V, M46I, I50V, L63P, L76V mutant to EC50 for Human immunodeficiency virus 1 3B expressing wild-type protease; assay type: functional
# Summary of the method: (§3)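 Fold change is the EC50 against the multi-PI-resistant mutant divided by the EC50 against wild-type HIV-1 IIIB. Both EC50s come from cell-based assays in MT4 cells run in quadruplicate.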
# [9] = tested on: Human immunodeficiency virus 1; assay: Selectivity index, ratio of EC50 for Human immunodeficiency virus 1 isolate M3 expressing protease L10I, K20R, M36I, G48V, I62V, A71V, V82A, I93L mutant to EC50 for Human immunodeficiency virus 1 3B expressing wild-type protease; assay type: functional; summary of the method: as §3
# [10] = tested on: Human immunodeficiency virus 1; assay: Selectivity index, ratio of EC50 for Human immunodeficiency virus 1 isolate M1 expressing protease L10I, M46I, I64V, I84V, L90M, I93L mutant to EC50 for Human immunodeficiency virus 1 3B expressing wild-type protease; assay type: functional; summary of the method: as §3
# Protease = Protease (Human immunodeficiency virus 1, UniProt Q9YQ12); assay: Inhibition of Human immunodeficiency virus 1 3B protease
# Protease, sequence (Q9YQ12 whole entry): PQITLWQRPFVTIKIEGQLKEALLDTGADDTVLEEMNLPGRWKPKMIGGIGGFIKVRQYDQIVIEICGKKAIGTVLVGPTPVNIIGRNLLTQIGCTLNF
# [11] = Ratio of EC50 for Human immunodeficiency virus 1 3B expressing wild-type protease to IC50 for Human immunodeficiency virus 1 3B protease
compound,measurement,setting,value
CC(C)CN(C[C@@H](O)[C@H](Cc1ccccc1)NC(=O)O[C@H]1CO[C@H]2OCC[C@H]21)S(=O)(=O)c1ccc(N)cc1,EC50,[1],51 nM
same,EC50,[2],17.2 nM
same,CC50,[3],> 9.8 µM
same,EC50,[4],6.6 nM
same,EC50,[5],11.3 nM
same,EC50,[6],2.3 nM
CNc1nc2ccc(S(=O)(=O)N(CC(C)C)C[C@@H](O)[C@H](Cc3ccccc3)NC(=O)O[C@H]3CO[C@H]4OCC[C@H]43)cc2o1,EC50,[1],3.2 nM
same,EC50,[2],8.3 nM
same,selectivity ratio,[7],> 2000
same,CC50,[3],> 9.8 µM
same,EC50,[4],2.3 nM
same,Ratio EC50,[8],1.4
same,EC50,[5],2.7 nM
same,EC50,[6],0.9 nM
same,Ratio EC50,[9],0.4
same,Ratio EC50,[10],1.2
CC(C)CN(C[C@@H](O)[C@H](Cc1ccccc1)NC(=O)O[C@H]1CO[C@H]2OC[C@H](O)[C@H]21)S(=O)(=O)c1ccc(N)cc1,EC50,[1],204 nM
same,EC50,[2],814 nM
same,IC50,Protease,2.9 nM
same,Ratio,[11],250
same,EC50,[4],773 nM
same,Ratio EC50,[8],0.3
same,EC50,[5],112 nM
same,EC50,[6],40.4 nM
same,Ratio EC50,[9],<0.1
same,Ratio EC50,[10],0.1
CC(C)CN(C[C@@H](O)[C@H](Cc1ccccc1)NC(=O)O[C@H]1CO[C@H]2OC[C@H](OCc3ccccc3)[C@H]21)S(=O)(=O)c1ccc(N)cc1,EC50,[1],18 nM
same,EC50,[2],12.1 nM
same,selectivity ratio,[7],> 2000
same,IC50,Protease,3.5 nM
same,CC50,[3],> 9.8 µM
same,EC50,[4],1.5 nM
same,Ratio EC50,[8],12
same,EC50,[5],4.7 nM
same,EC50,[6],1.7 nM
same,Ratio EC50,[9],1.1
same,Ratio EC50,[10],3.1
CC(C)CN(C[C@@H](O)[C@H](Cc1ccccc1)NC(=O)O[C@H]1CO[C@H]2OC[C@H](Oc3ccccc3)[C@H]21)S(=O)(=O)c1ccc(N)cc1,EC50,[1],249 nM
same,EC50,[2],47.2 nM
same,selectivity ratio,[7],> 2000
same,CC50,[3],> 9.8 µM
same,EC50,[4],8.9 nM
same,Ratio EC50,[8],28
same,EC50,[5],32.5 nM
same,EC50,[6],6.5 nM
same,Ratio EC50,[9],0.7
same,Ratio EC50,[10],3.7
COCCO[C@H]1CO[C@@H]2OC[C@H](OC(=O)N[C@@H](Cc3ccccc3)[C@H](O)CN(CC(C)C)S(=O)(=O)c3ccc(N)cc3)[C@@H]21,EC50,[1],71.4 nM
same,EC50,[2],37 nM
same,selectivity ratio,[7],> 2000
same,IC50,Protease,2.5 nM
same,CC50,[3],> 9.8 µM
same,EC50,[4],15.5 nM
same,Ratio EC50,[8],4.6
same,EC50,[5],11.9 nM
same,EC50,[6],6.8 nM
same,Ratio EC50,[9],0.4
same,Ratio EC50,[10],0.8
CNc1nc2ccc(S(=O)(=O)N(CC(C)C)C[C@@H](O)[C@H](Cc3ccccc3)NC(=O)O[C@H]3CO[C@H]4OC[C@H](O)[C@H]43)cc2o1,EC50,[1],108 nM
same,EC50,[2],446 nM
same,EC50,[4],138 nM
same,Ratio EC50,[8],0.8
same,EC50,[5],125 nM
same,EC50,[6],104 nM
same,Ratio EC50,[9],0.8
same,Ratio EC50,[10],0.9
CNc1nc2ccc(S(=O)(=O)N(CC(C)C)C[C@@H](O)[C@H](Cc3ccccc3)NC(=O)O[C@H]3CO[C@H]4OC[C@H](OCc5ccccc5)[C@H]43)cc2o1,EC50,[1],3.4 nM
same,EC50,[2],3.7 nM
same,selectivity ratio,[7],> 2000
same,CC50,[3],> 9.8 µM
same,EC50,[4],0.8 nM
same,Ratio EC50,[8],4.5
same,EC50,[5],1.7 nM
same,EC50,[6],1 nM
same,Ratio EC50,[9],1.3
same,Ratio EC50,[10],2.2
CNc1nc2ccc(S(=O)(=O)N(CC(C)C)C[C@@H](O)[C@H](Cc3ccccc3)NC(=O)O[C@H]3CO[C@H]4OC[C@H](OCc5ccccc5F)[C@H]43)cc2o1,EC50,[1],2.1 nM
same,EC50,[2],4 nM
same,selectivity ratio,[7],> 2000
same,CC50,[3],> 9.8 µM
same,EC50,[4],0.7 nM
same,Ratio EC50,[8],3.1
same,EC50,[5],1.3 nM
same,EC50,[6],0.9 nM
same,Ratio EC50,[9],1.3
same,Ratio EC50,[10],2
CNc1nc2ccc(S(=O)(=O)N(CC(C)C)C[C@@H](O)[C@H](Cc3ccccc3)NC(=O)O[C@H]3CO[C@H]4OC[C@H](OCc5cccc(F)c5)[C@H]43)cc2o1,EC50,[1],1.7 nM
same,EC50,[2],3.7 nM
same,selectivity ratio,[7],> 2000
same,CC50,[3],> 9.8 µM
same,EC50,[4],0.6 nM
same,Ratio EC50,[8],2.7
same,EC50,[5],0.8 nM
same,EC50,[6],0.8 nM
same,Ratio EC50,[9],1.3
same,Ratio EC50,[10],1.2
CNc1nc2ccc(S(=O)(=O)N(CC(C)C)C[C@@H](O)[C@H](Cc3ccccc3)NC(=O)O[C@H]3CO[C@H]4OC[C@H](OCc5ccc(F)cc5)[C@H]43)cc2o1,EC50,[1],2.3 nM
same,EC50,[2],4 nM
same,selectivity ratio,[7],> 2000
same,CC50,[3],> 9.8 µM
same,EC50,[4],0.6 nM
same,Ratio EC50,[8],3.8
same,EC50,[5],1.1 nM
same,EC50,[6],1 nM
same,Ratio EC50,[9],1.6
same,Ratio EC50,[10],1.8
CNc1nc2ccc(S(=O)(=O)N(CC(C)C)C[C@@H](O)[C@H](Cc3ccccc3)NC(=O)O[C@H]3CO[C@H]4OC[C@H](OCc5ccc(F)cc5F)[C@H]43)cc2o1,EC50,[1],2.3 nM
same,EC50,[2],5.4 nM
same,selectivity ratio,[7],> 2000
same,CC50,[3],> 9.8 µM
same,EC50,[4],0.6 nM
same,Ratio EC50,[8],4.1
same,EC50,[5],1.1 nM
same,EC50,[6],0.7 nM
same,Ratio EC50,[9],1.3
same,Ratio EC50,[10],2
CNc1nc2ccc(S(=O)(=O)N(CC(C)C)C[C@@H](O)[C@H](Cc3ccccc3)NC(=O)O[C@H]3CO[C@H]4OC[C@H](OCCOC)[C@H]43)cc2o1,EC50,[1],10.8 nM
same,EC50,[2],24 nM
same,selectivity ratio,[7],> 2000
same,IC50,Protease,1.5 nM
same,CC50,[3],> 9.8 µM
same,EC50,[4],8.6 nM
same,Ratio EC50,[8],1.3
same,EC50,[5],6.9 nM
same,EC50,[6],4.3 nM
same,Ratio EC50,[9],0.5
same,Ratio EC50,[10],0.8
CNc1nc2ccc(S(=O)(=O)N(CC(C)C)C[C@@H](O)[C@H](Cc3ccccc3)NC(=O)O[C@H]3CO[C@H]4OC[C@H](OCOC)[C@H]43)cc2o1,EC50,[1],11.2 nM
same,EC50,[2],7 nM
same,selectivity ratio,[7],> 2000
same,CC50,[3],> 9.8 µM
same,EC50,[4],3.4 nM
same,Ratio EC50,[8],2.4
same,EC50,[5],5 nM
same,EC50,[6],1.9 nM
same,Ratio EC50,[9],0.7
same,Ratio EC50,[10],1.2
CNc1nc2ccc(S(=O)(=O)N(CC(C)C)C[C@@H](O)[C@H](Cc3ccccc3)NC(=O)O[C@H]3CO[C@H]4OC[C@H](OCSC)[C@H]43)cc2o1,EC50,[1],9.3 nM
same,EC50,[2],6.7 nM
same,selectivity ratio,[7],> 2000
same,CC50,[3],> 9.8 µM
same,EC50,[4],1.3 nM
same,Ratio EC50,[8],7.1
same,EC50,[5],3.9 nM
same,EC50,[6],2.2 nM
same,Ratio EC50,[9],1.7
same,Ratio EC50,[10],3
COC(=O)N[C@H](C(=O)N[C@@H](Cc1ccccc1)[C@@H](O)CN(Cc1ccc(-c2ccccn2)cc1)NC(=O)[C@@H](NC(=O)OC)C(C)(C)C)C(C)(C)C [ATAZANAVIR],EC50,[1],3.2 nM
same,EC50,[2],13.3 nM
same,selectivity ratio,[7],> 2000
same,CC50,[3],> 9.8 µM
same,EC50,[4],6.9 nM
same,Ratio EC50,[8],0.5
same,EC50,[5],58 nM
same,EC50,[6],60.5 nM
same,Ratio EC50,[9],8.8
same,Ratio EC50,[10],8.4
Cc1cccc(C)c1OCC(=O)N[C@@H](Cc1ccccc1)[C@@H](O)C[C@H](Cc1ccccc1)NC(=O)[C@H](C(C)C)N1CCCNC1=O [LOPINAVIR],EC50,[1],307 nM
same,EC50,[2],63.2 nM
same,CC50,[3],> 9.8 µM
same,EC50,[4],13.9 nM
same,EC50,[5],115 nM
